S100A4 MyoIIA: inhibitors of human S100A4 binding to myosin IIA peptide; P26447; S100A4/TAMRA-MyoIIA peptide fluorescence polarization; inhibition, % at 10.7 µM; 0.14% of 360,000 active; AID 652163;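 active means mean inhibition of at least 70% across replicates, with every replicate also reaching that level; inconclusive means mean inhibition reaches 70% but some replicates fall short; inactive means mean inhibition below 70%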
Target sequence (P26447 whole entry, looked up): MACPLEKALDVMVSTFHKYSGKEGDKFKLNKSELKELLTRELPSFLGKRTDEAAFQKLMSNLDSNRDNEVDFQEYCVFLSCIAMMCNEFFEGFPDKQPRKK
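Assay system: human S100A4 monomer with TAMRA-labelled myosin IIA peptide / Buffer or medium: Calcium-containing HEPES buffer, pH 7.2 / Reagent: TAMRA-labelled myosin IIA heavy-chain peptide probe, 5 nM / Compound: one dose per compound / Timing: polarization read 5 min after assay mix addition, stable 5–60 min / Benchmarks: neutral control DMSO, positive control TFP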
Cneo AK release: causes C. neoformans cell lysis; adenylate kinase release luminescence, 4 h; normalised: neutral wells 0, clomiphene wells 100; lysis activity, % at 15 µM; 0.2% of 360,000 active; AID 651654;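 active means mean lysis activity across replicates of at least 80%, whatever share of replicates individually reach that level; inactive means mean lysis activity below 80%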
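Test system: log-phase Cryptococcus neoformans yeast cells. Input: 5 × 10^6 yeast cells/mL. Medium: fresh YPD growth medium. Doses: single dose. Incubation: static 4 h at 37 °C with compound, 1 h detection. Measured by: luminescent adenylate kinase detection reagent. Read-out: signal increase indicating cell lysis. Benchmarks: Clomiphene.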
PfHsp90 set2: inhibits growth of yeast expressing Plasmodium falciparum Hsp90; S. cerevisiae expressing PfHsp90, BacTiter-Glo ATP, 48 h; yeast lacking PDR1 and PDR3 efflux regulators; AID 504621; 0.32% of 310,000 active; inhibition, % at 9.4 µM;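 active means every replicate shows inhibition above about 80%, whatever the replicate mean, limit read from the data; inconclusive means mean inhibition reaches the set limit but some replicate falls short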
DENV2 CPE: inhibitors of DENV2 cytopathic effect. DENV2-infected cells, cytopathic effect rescue, plate reader. CPE inhibition, % at 9.99 µM. 1.7% of 350,000 active; in the data active means CPE inhibition above about 20%, passing the limit was not always enough; inconclusive means no clear call, values can overlap the other calls; tested in BHK-21 cells
Ecoli rRNA inh: inhibits bacterial ribosomal RNA function over humanized ribosomes; 1.6% of 350,000 active; GFP signal change (wild-type ribosome), % (test concentration not listed); E. coli WT GFP vs humanized-ribosome RFP mutants, fluorescence, 24 h; hits give low values; DMSO median 0, no signal -100;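 active means significant combined selectivity score with lowered wild-type GFP, culture density cut under 30%, mutant RFP and density less affected; inactive means any of these conditions unmet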
MLL AF4-AF9 inh: blocks AF4 peptide binding to human AF9 | AlphaScreen, biotin-AF4 peptide binding to FLAG-AF9 | AID 651704 | P42568 | inhibition, % at 10 µM | 0.47% of 350,000 active;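 active means every replicate reaching a set inhibition limit, whatever the replicate mean, cut at about 25% in these data; inconclusive means mean inhibition reaches that limit but some replicates miss it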
Each line names hits and unclear results; the compound was inactive in the other large screens. Only some compounds are listed: those with a hit (about 3.2% of all), similar ones and a draw of the others.

CCCCC(=O)NC(c1ccccc1)c1ccc2cccnc2c1O (stereo not drawn)	PfHsp90 set2 114.8
CN(C)C(=O)C[C@H]1CC[C@H](NC(=O)c2ccc(F)cc2)[C@@H](CO)O1	none (no result: PfHsp90 set2)
O=C(NCC1CC1)C1(S(=O)(=O)c2ccccc2)CC=CC1	DENV2 CPE 21
COc1cc(OC)c2c(-c3ccccc3)cc(=O)oc2c1C(CCN1CCN(c2ccccc2)CC1)c1ccc(N(C)C)cc1 (stereo not drawn)	none (no result: PfHsp90 set2)
O=C(C[C@@H]1C=C[C@@H](NC(=O)Nc2ccc(F)cc2)[C@@H](CO)O1)NCc1ccccn1	none (no result: PfHsp90 set2)
C[C@@H]1CN([C@H](C)CO)C(=O)c2c(c3ccccc3n2C)-c2ccccc2CO[C@H]1CN(C)S(=O)(=O)c1cccs1	Cneo AK release 90 (no result: PfHsp90 set2)
C/C=C/c1ccccc1[C@H]1[C@H](C#N)N(C(=O)CN2CCOCC2)[C@H]1CO	none (no result: Cneo AK release, PfHsp90 set2)
O=C1CN(S(=O)(=O)Cc2ccccc2)C[C@@H]2[C@@H](c3ccc(C#CCC4CCCC4)cc3)[C@@H](CO)N12	none (no result: Cneo AK release, PfHsp90 set2, Ecoli rRNA inh)
O=C(CCl)Nc1cc(-c2ccccc2)nn1-c1ccccc1	none (no result: S100A4 MyoIIA, DENV2 CPE, Ecoli rRNA inh, MLL AF4-AF9 inh)
COc1cccc(-c2nc3nc(C)cc(C)n3c2NC2CCCC2)c1	DENV2 CPE 30 (no result: Cneo AK release, PfHsp90 set2)
CN(C)C(=O)c1cccc(-c2ccccc2[C@H]2[C@@H](C#N)N(C(=O)C3CCCC3)[C@@H]2CO)c1	none (no result: Cneo AK release, PfHsp90 set2)
O=C(C[C@H]1CC[C@H](NC(=O)Cc2cccnc2)[C@H](CO)O1)Nc1ccccc1	none (no result: Cneo AK release, PfHsp90 set2)
C[C@H](CO)N1C[C@H](C)[C@@H](CN(C)C(=O)Nc2ccc(F)cc2)Oc2cc(-c3cccc(C(=O)N(C)C)c3)ccc2S1(=O)=O	none (no result: PfHsp90 set2)
C[C@@H]1CCCCO[C@H](CN(C)S(=O)(=O)c2cn(C)cn2)[C@H](C)CN([C@H](C)CO)C(=O)c2cc(NS(=O)(=O)c3ccc(Cl)cc3)ccc2O1	none (no result: PfHsp90 set2)
COc1ccc(C2c3ccc4ccccc4c3Oc3ncn(CCCO)c(=N)c32)cc1 (stereo not drawn)	none
Cc1cccc(-c2n[nH]c(=S)n2C)c1	none (no result: Cneo AK release, PfHsp90 set2, DENV2 CPE)
COc1ccc(S(=O)(=O)N(C)C[C@H]2OCCCC[C@@H](C)Oc3ccc(NC(=O)NC4CCCCC4)cc3C(=O)N([C@@H](C)CO)C[C@@H]2C)cc1	none (no result: PfHsp90 set2)
COc1ccc(-c2sc3ccc(OC)cc3c2C#CCCO)cc1	none (no result: DENV2 CPE, MLL AF4-AF9 inh)
Cc1noc(C)c1NC(=O)Nc1ccc2c(c1)C(=O)N([C@@H](C)CO)C[C@@H](C)[C@H](CN(C)Cc1ccccc1)O2	none (no result: PfHsp90 set2)
O=C(N/N=C/c1cccs1)c1cc(-c2ccc(Cl)s2)[nH]n1	Ecoli rRNA inh -22
CCCN(C)C[C@@H]1Oc2ncc(-c3cccc(C#N)c3)cc2C(=O)N([C@H](C)CO)C[C@@H]1C	none (no result: PfHsp90 set2)
CN(C)CC(=O)N1[C@@H](C#N)[C@@H](c2ccc(C#CC3CCCC3)cc2)[C@@H]1CO	DENV2 CPE 39.3 (no result: PfHsp90 set2)
N#Cc1cccc(CN2CCC(=O)N([C@H](CO)Cc3ccccc3)CC2)c1	MLL AF4-AF9 inh 44
O=C(O)c1[nH]c2ccc(Br)cc2c1CCN1C(=O)c2cccc([N+](=O)[O-])c2C1=O	Ecoli rRNA inh -28 (no result: Cneo AK release)
CC(C)NC(=O)N(C)C[C@@H]1Oc2ccc(NC(=O)CCC(F)(F)F)cc2C(=O)N([C@@H](C)CO)C[C@@H]1C	none (no result: PfHsp90 set2)
C[C@H]1CN([C@@H](C)CO)C(=O)c2cc(-c3ccccc3)cnc2O[C@@H]1CN(C)C(=O)C1CCCCC1	DENV2 CPE 47 (no result: Cneo AK release, PfHsp90 set2)

Screening results: PubChem, Broad Institute
